The values below come from PMC3180826 (ACS chemical neuroscience, 2010).

Substitutions are numbered along the chain they refer to. Several values for one entry are separate records, joined by “and”; a condition that tells them apart may be missing. Equal values may be shown once.

A short description of data set [1]: Plasma-brain exposure profile PK study. Particulars: rat. The format is in vivo. In short, it runs like this:
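Test compound was dissolved in sterile water at 5 mg/mL and dosed at 10 mg/kg ip in male Sprague–Dawley rats (225–250 g). Plasma and brain were collected at 0.5, 1, 2, 4 and 8 h, with three rats per time point. Brains were homogenized 1:3 in PBS, and samples were extracted by acetonitrile/0.1% formic acid precipitation with internal standard. Quantification was by LC-MS/MS SRM (10–2000 ng/mL calibration), with noncompartmental analysis.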

Data set [2] has as its target T1, M2 (Homo sapiens, UniProt P08172).
T1 sequence (P08172 1-466): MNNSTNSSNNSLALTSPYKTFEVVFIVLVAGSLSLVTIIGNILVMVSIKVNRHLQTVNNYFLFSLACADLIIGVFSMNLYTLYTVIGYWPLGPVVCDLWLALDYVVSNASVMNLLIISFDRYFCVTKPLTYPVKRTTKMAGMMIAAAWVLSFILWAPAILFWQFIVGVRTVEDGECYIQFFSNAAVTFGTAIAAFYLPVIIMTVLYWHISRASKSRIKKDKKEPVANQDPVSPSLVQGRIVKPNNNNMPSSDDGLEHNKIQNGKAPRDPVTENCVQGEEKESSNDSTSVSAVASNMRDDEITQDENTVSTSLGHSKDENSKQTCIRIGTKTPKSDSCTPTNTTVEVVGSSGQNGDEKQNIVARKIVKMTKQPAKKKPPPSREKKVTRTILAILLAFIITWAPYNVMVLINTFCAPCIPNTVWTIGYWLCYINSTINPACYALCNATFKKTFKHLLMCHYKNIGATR
Nature of the data set: [3H]-NMS competition binding, M2 CHO membranes. Particulars: concentrations well above those required to fully activate M1.

Data set [3] deals with T2, rM1 E397V (Rattus norvegicus, UniProt P08482, E397V).
T2 sequence (P08482 1-460 E397V): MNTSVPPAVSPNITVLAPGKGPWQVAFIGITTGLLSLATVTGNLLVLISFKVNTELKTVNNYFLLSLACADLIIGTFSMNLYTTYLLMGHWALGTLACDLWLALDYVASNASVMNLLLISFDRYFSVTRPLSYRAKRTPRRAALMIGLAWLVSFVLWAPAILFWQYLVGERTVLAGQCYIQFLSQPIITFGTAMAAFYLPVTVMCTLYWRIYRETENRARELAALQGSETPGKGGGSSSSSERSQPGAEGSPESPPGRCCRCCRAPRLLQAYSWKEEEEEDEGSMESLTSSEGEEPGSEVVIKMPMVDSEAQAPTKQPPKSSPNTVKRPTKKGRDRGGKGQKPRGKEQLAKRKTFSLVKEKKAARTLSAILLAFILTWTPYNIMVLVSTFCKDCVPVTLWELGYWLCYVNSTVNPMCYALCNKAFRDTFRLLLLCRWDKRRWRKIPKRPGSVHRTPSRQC
Nature of the data set: Calcium mobilization, rM1 E397V mutant CHO-K1 cells. The format is cell-based. Particulars: compared with wt rM1. In short, it runs like this: (§1)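 CHO-K1 cells were transiently transfected overnight at 37 °C with 10 μg of mutant rat M1 cDNA in pcDNA3.1+ using Fugene 6, then plated for the calcium assay. They were loaded with 2 μM Fluo-4 AM for 1 h at 37 °C in HEPES/probenecid-buffered HBSS, pH 7.4. Test compound dose–response series were added at 19 s. Calcium mobilization was measured as fluorescence increase over basal.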
(In general: Calcium assays in cells follow changes in intracellular calcium, usually with a dye or a luminescent sensor.)

In data set [4] the target is T3, rM1 receptor (Rattus norvegicus, UniProt P08482).
T3 sequence (P08482 1-460): T2 sequence (P08482 1-460 E397V) with V397E
Nature of the data set: Calcium mobilization assay, CHO-K1 cells stably expressing rM1. The format is cell-based.

The target in data set [5] is T4, rM1 K392D (Rattus norvegicus, UniProt P08482, K392D).
T4 sequence (P08482 1-460 K392D): T2 sequence (P08482 1-460 E397V) with K392D, V397E
Nature of the data set: Calcium mobilization, rM1 K392D mutant CHO-K1 cells. The format is cell-based. The note with it: compared with wt rM1. The method in brief: as §1

The target in data set [6] is T5, M1 (Rattus norvegicus, UniProt P08482).
T5 sequence (P08482 1-460): T2 sequence (P08482 1-460 E397V) with V397E
Nature of the data set: [3H]-NMS competition binding, M1 CHO membranes. The note with it: concentrations well above those required to fully activate M1.

The target in data set [7] is hM3 (Homo sapiens, UniProt P20309). Nature of the data set: Calcium mobilization assay, agonist mode, M3. The note with it: up to 30 μM. The format is cell-based. In short, it runs like this: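 CHO-K1 cells stably expressing hM2/Gqi5 or rM4/Gqi5 (6 × 10^4 cells/well), or hM3 or hM5 (5 × 10^4 cells/well), were cultured overnight at 37 °C in 5% CO2. Cells were loaded with 2 μM Fluo-4 AM for 1 h at 37 °C in HBSS with 20 mM HEPES and 2.5 mM probenecid, pH 7.4. Eight-point test compound concentration series were added at 19 s of a 130 s read. Calcium flux was read as fluorescence fold over basal.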
Chain of hM3 (P20309 whole entry): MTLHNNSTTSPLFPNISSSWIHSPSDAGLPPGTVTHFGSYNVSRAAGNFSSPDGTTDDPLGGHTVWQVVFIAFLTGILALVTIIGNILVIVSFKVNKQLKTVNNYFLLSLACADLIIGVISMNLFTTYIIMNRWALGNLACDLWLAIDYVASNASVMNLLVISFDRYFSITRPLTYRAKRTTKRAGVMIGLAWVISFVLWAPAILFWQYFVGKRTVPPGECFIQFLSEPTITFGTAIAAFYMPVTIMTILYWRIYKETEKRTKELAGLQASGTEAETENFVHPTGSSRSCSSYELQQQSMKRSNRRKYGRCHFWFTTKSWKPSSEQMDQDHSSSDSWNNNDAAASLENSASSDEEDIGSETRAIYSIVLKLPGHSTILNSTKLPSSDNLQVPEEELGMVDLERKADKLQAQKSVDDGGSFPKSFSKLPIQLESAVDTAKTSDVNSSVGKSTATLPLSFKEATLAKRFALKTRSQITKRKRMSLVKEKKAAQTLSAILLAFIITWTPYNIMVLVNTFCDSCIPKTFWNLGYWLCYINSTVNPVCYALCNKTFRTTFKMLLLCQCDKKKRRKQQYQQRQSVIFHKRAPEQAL

Broadly, the EC50 is the concentration needed to bring the measured effect to its halfway point. In data set [1] (10 mg/kg i.p., brain), `CCOC(=O)N1CCC(NCCNC(=O)c2ccccc2)CC1` [VU0184670, ethyl 4-(2-benzamidoethylamino)piperidine-1-carboxylate] came in with a brain level of 14.49012 ± 2.66382 µg/mL. This compound also displayed a plasma level in data set [1] (10 mg/kg i.p., plasma) of 0.31186 ± 0.02077 µg/mL. Also, the central penetrance result in data set [1] (i.p. administration) is recorded as “centrally-penetrant”. Besides, the “reduction of [3H]-NMS binding to M2” value in data set [2] was “did not reduce”. For the same compound, in data set [3], the “functional activity at E397V mutant” value is “mild reduction in potency and efficacy”. Besides, the EC50 in data set [4] was found to be 0.152 µM. Further, the “ACh Max efficacy” value in data set [4] (rM1 CHO-K1, calcium mobilization) is 85 % ACh Max and 85.01 % ACh Max. In addition, in data set [4] (rM1 cells, fixed increasing concentrations of atropine), the “Schild analysis: shift of dose-response curve with increasing atropine” value is reported as “rightward shift with diminished efficacy”. Further, the “functional activity at K392D mutant” value in data set [5] is “comparable results to wt rM1”. For the same compound, the “reduction of [3H]-NMS binding to M1” value in data set [6] is recorded as “did not reduce”. In data set [7], the “agonist activity at M3” value is recorded as “no activity”.
